The test system of one data set is Influenza A virus H3N2. Briefly: Antiviral activity against Influenza A virus H3N2 A/Hong Kong/68 infected in MDCK cells assessed as inhibition of virus-induced cytopathic effect after 48 hrs. Format: functional, organism-based. In short, it runs like this: (§1)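 Run on 2-day-old confluent MDCK monolayers. Test concentrations reached a maximum of 100 μM for pure compounds and 100 μg/mL for extracts or fractions. Virus input gave complete CPE at 48 h post-infection, when inhibition was scored. Each concentration was tested twice. IC50 (50% inhibition of virus-induced CPE) is the mean of at least three experiments.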

For a further data set, the system named is Influenza A virus. Briefly: Antiviral activity against Influenza A virus H1N1 A/Jena/8178/09 infected in MDCK cells assessed as inhibition of virus-induced cytopathic effect after 48 hrs. It is filed as functional, organism-based. The gist of the method:
as §1
Background: Cytopathic effects are the visible damage that an infection or toxin causes in cultured cells.

A short description of data set [1]: Selectivity index, ratio of CC50 for MDCK cells to IC50 for Influenza A virus H1N1 A/Jena/8178/09 infected in MDCK cells. It is filed as toxicity, cell-based. Conditions: dog, read-out: Ratio CC50/IC50; call rule not given here. In short, it runs like this:
(§2)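 SI was calculated as CC50/IC50. CC50 was measured on 2-day-old confluent MDCK monolayers 72 h after sample addition, at a maximum of 100 μM for compounds or 100 μg/mL for extracts or fractions, with each concentration tested twice. IC50 came from the 48 h CPE inhibition assay. Both are means of at least three experiments.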

The nature of data set [2]: Selectivity index, ratio of CC50 for MDCK cells to IC50 for Influenza A virus H3N2 A/Hong Kong/68 infected in MDCK cells. It is filed as toxicity, cell-based. The conditions noted are these: dog, read-out: Ratio CC50/IC50. In short, it runs like this: as §2

Consider nine molecules from ChEMBL document CHEMBL4251659, “Anti-Influenza Triterpene Saponins from the Bark of Burkea africana” (J Nat Prod, 2018).

As to `C=C(C)[C@@H]1CC[C@]2(C(=O)O)CC[C@]3(C)[C@H](CC[C@@H]4[C@@]5(C)C[C@@H](O)[C@H](O[C@@H]6O[C@H](CO)[C@@H](O)[C@H](O)[C@H]6O[C@@H]6OC[C@@H](O)[C@H](O)[C@H]6O)C(C)(C)[C@@H]5CC[C@]43C)[C@@H]12`, the IC50 entry in the data set on Influenza A virus H3N2 is “Not Active”.
`C[C@H]1O[C@@H](O[C@H]2[C@H](O)[C@@H](O[C@@H]3OC[C@@H](O)[C@H](O)[C@H]3O)[C@H](O[C@H]3[C@H](O)C[C@]4(C)[C@H]5CC=C6[C@@H]7CC(C)(C)CC[C@]7(C(=O)O)CC[C@@]6(C)[C@]5(C)CC[C@H]4C3(C)C)O[C@@H]2CO)[C@@H](O)[C@@H](O)[C@@H]1O`: the IC50 result in the data set with Influenza A virus is listed as “Not Active”.
With `CC1(C)C[C@H]2C3=CC[C@@H]4[C@@]5(C)CC[C@H](O)C(C)(C)[C@@H]5CC[C@@]4(C)[C@]3(C)CC[C@@]2(C(=O)O)C[C@H]1OC(=O)/C=C/c1ccccc1`, the selectivity ratio in data set [1] is more than 15; in data set [2] it was more than 11.
Regarding `C=C(C)[C@@H]1CC[C@]2(C(=O)O)CC[C@]3(CO)[C@H](CC[C@@H]4[C@@]5(C)C[C@@H](O)[C@H](O[C@@H]6O[C@H](CO)[C@@H](O)[C@H](O)[C@H]6O[C@@H]6O[C@H](CO)[C@@H](O)[C@H](O)[C@H]6O)C(C)(C)[C@@H]5CC[C@]43C)[C@@H]12`, the IC50 result in the data set on Influenza A virus H3N2 was “Not Active”.
Consider `C=C(C)[C@@H]1CC[C@]2(C(=O)O)CC[C@]3(CO)[C@H](CC[C@@H]4[C@@]5(C)C[C@@H](O)[C@H](O)C(C)(C)[C@@H]5CC[C@]43C)[C@@H]12`, for which the IC50 result in the data set with Influenza A virus H3N2 is listed as “Not Active”.
As to `C=C(C)[C@@H]1CC[C@]2(C(=O)O)CC[C@]3(CO)[C@H](CC[C@@H]4[C@@]5(C)C[C@@H](O)[C@H](O[C@@H]6O[C@H](CO)[C@@H](O)[C@H](O)[C@H]6O[C@@H]6OC[C@@H](O)[C@H](O)[C@H]6O)C(C)(C)[C@@H]5CC[C@]43C)[C@@H]12`, the IC50 entry in the data set with Influenza A virus H3N2 and in the data set with Influenza A virus was “Not Active” throughout.
As for `CC1(C)C[C@H]2C3=CC[C@@H]4[C@@]5(C)C[C@@H](O)[C@H](O)C(C)(C)[C@@H]5CC[C@@]4(C)[C@]3(C)CC[C@@]2(C(=O)O)C[C@H]1OC(=O)/C=C/c1ccccc1`, the selectivity ratio in data set [1] was more than 14; in data set [2] it was more than 9.
Turning to `C=C(C)[C@@H]1CC[C@]2(C(=O)O)CC[C@]3(C)[C@H](CC[C@@H]4[C@@]5(C)C[C@@H](O)[C@H](O)C(C)(C)[C@@H]5CC[C@]43C)[C@@H]12` [ALPHITOLIC ACID], the IC50 result with Influenza A virus H3N2 and in the data set with Influenza A virus was “Not Active” in each case.
For the molecule `CC1(C)CC[C@]2(C(=O)O)CC[C@]3(C)C(=CC[C@@H]4[C@@]5(C)C[C@@H](O)[C@H](O)C(C)(C)[C@@H]5CC[C@]43C)[C@@H]2C1` [MASLINIC ACID], the IC50 result in the data set with Influenza A virus H3N2 and in the data set on Influenza A virus was “Not Active” each time.
